Measurements gathered from unrelated publications.
Each line is one published result; the experiments were not run side by side.
Target: Mitogen-activated protein kinase kinase kinase 10 (MAP3K10, Homo sapiens, UniProt Q02779)

COc1ccnn2ncc(-c3ccnc(N(C)C)n3)c12
remaining binding (binding; 1 µM): 78%

Cc1cnc(Nc2ccc(C(=O)N3CCC(N4CCCC4)CC3)cc2)nc1-c1cc2ccccc2s1
remaining binding (binding, competition with immobilised ligand; 1 µM): 0%

COc1cnc(Nc2cccc(S(N)(=O)=O)c2)nc1N1CCN(c2ccccc2)CC1
remaining binding (binding, competition with immobilised ligand; 1 µM): 89%

C[C@H]1CCN(c2nccc(-c3cnn4ncccc34)n2)C1
remaining binding (binding; 1 µM): 100%

CNC(=O)c1ccc(Nc2ncc(C(F)(F)F)c(NCc3nccnc3N(C)S(C)(=O)=O)n2)cc1
remaining binding (cell-free assay, competition with immobilised ligand; 0.1 µM): 68%

O=C(c1ccc(Nc2ncc(Cl)c(-c3ccc(Cl)s3)n2)cc1)N1CCC(N2CCCC2)CC1
remaining binding (binding, competition with immobilised ligand; 1 µM): 0%

COc1ncc2cc3ccccc3nc2c1C#N
remaining binding (cell-free assay, competition with immobilised ligand; 5 µM): 79%

FC(F)(F)Oc1cccc(-c2cnc3ccc(-c4ccncc4)nn23)c1
remaining binding (cell-free assay, competition with immobilised ligand; 5 µM): 58%

Cc1c(NC(=O)c2cc(C(N)=O)nc3cc(F)ccc23)c(C(F)(F)F)nn1Cc1ccc(C#N)cc1
remaining binding (cell-free assay, competition with immobilised ligand; 1 µM): 92%

O=C(Nc1c[nH]nc1C(=O)NC1CCNCC1)c1cc(F)cc(F)c1
remaining binding (binding, competition with immobilised ligand; 1 µM): 100%

CN(C(=O)c1ccccc1)c1cc(N(C)c2ccc3c(c2)CCc2ccc(C(=O)NCCN4CCOCC4)cc2C3=O)ccc1F
remaining binding (cell-free assay, competition with immobilised ligand; 1 µM): 75%

CCN1CCN(Cc2ccc(C(=O)Nc3ccc(C)c(Oc4ccc5c(c4)CC(=O)N5)c3)cc2C(F)(F)F)CC1
remaining binding (binding, competition with immobilised ligand; 1 µM): 100%

CC(=O)N1CCC(c2ccc(C(=O)NC(=N)N)cc2C(F)(F)F)CC1
remaining binding (cell-free assay, competition with immobilised ligand; 1 µM): 95%

CN(C)c1nccc(-c2cnn3ncccc23)n1
remaining binding (binding; 1 µM): 98%

O=C(c1ccc(Nc2ncc(Cl)c(-c3cc4ccccc4s3)n2)cc1)N1CCC(N2CCCC2)CC1
remaining binding (binding, competition with immobilised ligand; 1 µM): 3.5%

N[C@@H]1CCN(c2nccc(-c3cnn4ncccc34)n2)C1
remaining binding (binding; 1 µM): 100%

C[C@H](c1cccc(C#N)c1)n1cc(Cl)cc(C(N)=O)c1=N
remaining binding (cell-free assay, competition with immobilised ligand; 1 µM): 100%

CC1CCCN1c1nccc(-c2cnn3ncccc23)n1 (stereo not drawn)
remaining binding (binding; 1 µM): 100%

C=CC(=O)N1CCC(C(=O)NCC(=O)N2CCN(c3nc(-c4cnc(N)nc4C(F)F)nc(N4CCOCC4)n3)CC2)CC1
remaining binding (binding, competition with immobilised ligand; 1 µM): 99%

Cc1cnn2ncc(-c3ccnc(N(C)C)n3)c2c1
remaining binding (binding; 1 µM): 100%

CN1CCN(c2cnc3c(C4CCN(C(=O)c5ccc(OC(F)(F)F)cc5N)CC4)ncnc3c2)CC1
remaining binding (cell-free assay, competition with immobilised ligand; 1 µM): 100%
